Values after ≈ are worked out from the molar mass of the structure shown.
Tests used:
Liver microsomes = test: Metabolic stability in rat liver microsomes; type: ADME, Microsome
Summary of the method: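 Rat liver microsomes incubated aerobically with test compound, with and without NADPH, stopped after 30 min. Parent remaining in the NADPH incubation quantified by reversed-phase HPLC with UV detection against the NADPH-free reference incubation and given as percent remaining. Main metabolite structure confirmed by LC/MS. Mean of at least two independent determinations.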

[1] = Thermodynamic solubility in sodium phosphate buffer at pH 7.4; type: physicochemical
Summary of the method: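 Thermodynamic method: solid compound suspended in sodium phosphate buffer pH 7.4, sonicated 10 min, then shaken 20 h at room temperature. Undissolved material removed by centrifugation, and dissolved concentration in the aqueous phase measured by HPLC.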

[2] = target: T1, Cytosolic phospholipase A2 (Homo sapiens, UniProt P47712); test: Inhibition of cPLA2 in human platelets assessed as arachidonic acid release
T1 sequence (P47712 whole entry): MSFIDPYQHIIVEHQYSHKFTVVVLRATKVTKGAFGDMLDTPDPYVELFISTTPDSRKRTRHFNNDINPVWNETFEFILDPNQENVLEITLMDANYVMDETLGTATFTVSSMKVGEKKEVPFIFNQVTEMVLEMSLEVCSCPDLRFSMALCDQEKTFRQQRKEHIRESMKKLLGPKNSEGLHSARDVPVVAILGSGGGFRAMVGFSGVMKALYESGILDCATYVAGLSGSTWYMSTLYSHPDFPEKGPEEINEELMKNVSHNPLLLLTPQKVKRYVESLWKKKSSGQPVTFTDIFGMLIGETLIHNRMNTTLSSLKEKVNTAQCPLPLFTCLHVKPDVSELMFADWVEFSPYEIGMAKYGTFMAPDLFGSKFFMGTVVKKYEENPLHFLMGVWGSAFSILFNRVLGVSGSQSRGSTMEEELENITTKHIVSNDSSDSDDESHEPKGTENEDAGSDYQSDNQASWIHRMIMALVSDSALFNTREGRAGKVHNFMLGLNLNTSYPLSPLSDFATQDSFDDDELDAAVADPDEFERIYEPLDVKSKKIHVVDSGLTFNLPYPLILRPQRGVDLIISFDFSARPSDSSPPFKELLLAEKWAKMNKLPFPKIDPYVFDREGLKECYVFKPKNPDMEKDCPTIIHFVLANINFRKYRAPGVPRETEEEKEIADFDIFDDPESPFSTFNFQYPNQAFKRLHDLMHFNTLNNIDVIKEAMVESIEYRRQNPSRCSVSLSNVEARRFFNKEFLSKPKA
Summary of the method: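 cPLA2α purified from human platelets; substrate covesicles of 1-stearoyl-2-arachidonoyl-sn-glycero-3-phosphocholine (SAPC) with 1,2-dioleoyl-sn-glycerol (DOG). Arachidonic acid released from SAPC after 60 min incubation quantified by reversed-phase HPLC, UV 200 nm; inhibition from release with vs without compound. IC50 values are means of at least two independent determinations.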

CCCCCCCCc1ccc(OCC(=O)Cn2ccc3ccc(C(=O)O)cc32)cc1
Stability (Liver microsomes): 39%
solubility thermodynamic [1]: < 1 µg/mL

CCCCCCCCc1ccc(OCC(=O)Cn2ncc3ccc(C(=O)O)cc32)cc1
IC50 [2]: 26 nM
Stability (Liver microsomes): 36%
solubility thermodynamic [1]: 5 µg/mL (≈ 11.8 µM)

CCCCCCCCc1ccc(OCC(=O)Cn2cnc3cc(C(=O)O)ccc32)cc1
IC50 [2]: 150 nM
Stability (Liver microsomes): 49%
solubility thermodynamic [1]: 22 µg/mL (≈ 52.1 µM)

CCCCCCCCc1ccc(OCC(=O)Cn2ncc3cc(C(=O)O)ccc32)cc1
IC50 [2]: 5 nM
Stability (Liver microsomes): 64%
solubility thermodynamic [1]: < 1 µg/mL

CCCCCCCCc1ccc(OCC(=O)Cn2nnc3ccc(C(=O)O)cc32)cc1
IC50 [2]: 16 nM
Stability (Liver microsomes): 44%
solubility thermodynamic [1]: 2 µg/mL (≈ 4.72 µM)

CCCCCCCCc1ccc(OCC(=O)Cn2nnc3cc(C(=O)O)ccc32)cc1
IC50 [2]: 26 nM
Stability (Liver microsomes): 43%
solubility thermodynamic [1]: < 1 µg/mL

CCCCCCCCc1ccc(OCC(=O)Cn2cnc3ccc(C(=O)O)cc32)cc1
IC50 [2]: 85 nM
Stability (Liver microsomes): 40%
solubility thermodynamic [1]: 7 µg/mL (≈ 16.6 µM)
